Experimental data pooled from the literature.
Protocols differ between the studies behind these lines.
ADRB2: Beta-2 adrenergic receptor (ADRB2, Homo sapiens, UniProt P07550)
P2RY6: P2Y purinoceptor 6 (P2RY6, Homo sapiens, UniProt Q15077)
MMP2: 72 kDa type IV collagenase (MMP2, Homo sapiens, UniProt P08253)
Trpc6: Short transient receptor potential channel 6 (Trpc6, Mus musculus, UniProt Q61143)
HDAC7: Histone deacetylase 7 (HDAC7, Homo sapiens, UniProt Q8WUI4)
CSNK1A1: Casein kinase I isoform alpha (CSNK1A1, Homo sapiens, UniProt P48729)
SLC22A2: Solute carrier family 22 member 2 (SLC22A2, Homo sapiens, UniProt O15244)
SETD7: Histone-lysine N-methyltransferase SETD7 (SETD7, Homo sapiens, UniProt Q8WTS6)
Akr1b1: Aldo-keto reductase family 1 member B1 (Akr1b1, Rattus norvegicus, UniProt P07943)
CNR2: Cannabinoid receptor 2 (CNR2, Homo sapiens, UniProt P34972)

| Structure (SMILES) | target | test | system | setting | IC50 [µM] |
| --- | --- | --- | --- | --- | --- |
| CCCN(CCC)CCc1cccc2c1CC(=O)N2 | ADRB2 | ligand displacement, radioligand | – | cell membranes | 200 |
| O=[N+]([O-])C1=Cc2cc(C#Cc3ccc(F)cc3)ccc2OC1C(F)(F)F (centres unmarked) | P2RY6 | calcium signal, antagonist, fluorescence | – | – | 4.4 |
| Cn1cc(-c2cc3cc(-c4cc(C(=O)NCc5ccc(C(=O)O)cc5)nn4C)ccc3[nH]2)cn1 | MMP2 | enzyme activity, inhibitor | – | – | > 20 |
| CCC1(c2ccc(C)cc2)C(=O)N(C(=O)OC(C)C)N1C(=O)OC(C)C (centres unmarked) | Monoacylglycerol lipase ABHD6 (Abhd6, Mus musculus, UniProt Q8R2Y0) | enzyme activity, inhibitor | – | – | 3 |
| CN(C)CCN(C(=O)c1ccc(Cl)s1)c1nc2ccccc2s1 | Trpc6 | calcium signal, fluorescence | – | – | 15.1 |
| CCCC[C@H](NC(=O)C1CN(C)C1)c1ncc(-c2cc3ccccc3nc2OC)[nH]1 | HDAC7 | enzyme activity, inhibitor | – | – | > 30 |
| Cc1noc(-c2cc3cc(-c4cc(C(=O)NCc5ccc(C(=O)O)cc5)nn4C)ccc3[nH]2)n1 | MMP2 | enzyme activity, inhibitor | – | – | > 20 |
| COc1c(OCC2CCCC2)cc2c(c1C=O)CC(O)OC2=O (centres unmarked) | Receptor-type tyrosine-protein phosphatase S (PTPRS, Homo sapiens, UniProt Q13332) | enzyme activity, inhibitor, absorbance | – | – | 0.6 to 0.7 |
| Cn1nc(C(=O)NCc2ccc(C(=O)O)cc2)cc1-c1ccc2[nH]c(-c3ccncn3)cc2c1 | MMP2 | enzyme activity, inhibitor | – | – | > 20 |
| CN1CCN(c2ccc(Nc3ncc4cc(C#N)c(=O)n(C5CCCC5)c4n3)cc2)CC1 | CSNK1A1 | enzyme activity, inhibitor | – | – | > 10 |
| CN(C(=O)n1cnc(-c2ccc[n+]([O-])c2)c1)C1CCCCC1 | SLC22A2 | transporter uptake, inhibitor | MDCK-II | – | > 33.3 |
| COc1ccc2nc(N(CCN(C)C)C(=O)c3ccc(Cl)s3)sc2c1 | Trpc6 | calcium signal, fluorescence | – | – | 61.1 |
| O=C(OCc1ccccc1)c1ccc(O)cc1 | SETD7 | enzyme activity, inhibitor | – | – | > 333 |
| COc1cccc2sc(N(CCN(C)C)C(=O)c3ccc4c(c3)CCCC4)nc12 | Trpc6 | calcium signal, fluorescence | – | – | 4.2 |
| Cc1ccc(NC(=O)c2ccc(C)c(C(F)(F)F)c2)cc1C#Cc1nn(C2CCC(O)CC2)c2ncnc(N)c12 (centres unmarked) | Epithelial discoidin domain-containing receptor 1 (DDR1, Homo sapiens, UniProt Q08345) | enzyme activity, inhibitor, radiometric | – | – | 0.015 |
| CCN(CC)CCNC(=O)c1cc(Cl)c(N)cc1OC | ADRB2 | ligand displacement, radioligand | – | cell membranes | 67.4 |
| COc1ccc(/C=C2\SC(=Nc3nc4ccc(OC)cc4s3)NC2=O)cc1 | Akr1b1 | enzyme activity, inhibitor, absorbance | – | pH 6.2 | 4.35 |
| Cc1c(C(=O)NN2CCCCC2)nc(-c2ccc(Cl)cc2Cl)n1-c1ccc(OS(=O)(=O)CCC(F)(F)F)cc1 | CNR2 | GTPγS binding, antagonist | – | cell membranes | 0.288 |
| CC[C@@H](C(=O)Nc1ccc(C(N)=O)c(F)c1)n1cc(OC)c(-c2cc(Cl)ccc2-n2cc(C(F)(F)F)nn2)cc1=O | Coagulation factor X (F10, Homo sapiens, UniProt P00742) | enzyme activity, inhibitor | – | – | 1.7 |
| Cc1noc(-c2cc3cc(-c4nc(C(=O)NCC5CCOCC5)[nH]c4C)ccc3[nH]2)n1 | MMP2 | enzyme activity, inhibitor | – | – | > 20 |
| Cc1c(C(=O)NN2CCCCC2)nc(-c2ccc(Cl)cc2Cl)n1-c1ccc(OS(=O)(=O)CCC(C)C)cc1 | CNR2 | GTPγS binding, antagonist | – | cell membranes | 0.271 |
| COc1ccc2nc(/N=C3/NC(=O)C(=Cc4cc(I)c(O)c(OC)c4)S3)sc2c1 | Akr1b1 | enzyme activity, inhibitor, absorbance | – | pH 6.2 | > 50 |
| CN1C2CCCC1CC(NC(=O)c1nn(C)c3ccccc13)C2 (centres unmarked) | ADRB2 | ligand displacement, radioligand | – | cell membranes | 42.1 |
| O=C(NO)c1ccc(CN(c2cnccn2)c2cnccn2)cc1 | Polyamine deacetylase HDAC10 (HDAC10, Homo sapiens, UniProt Q969S8) | enzyme activity, inhibitor, fluorescence | – | – | > 10 |

| Structure (SMILES) | target | test | system | setting | IC50 [µM] |
| --- | --- | --- | --- | --- | --- |
| Cc1csc(COCC(=O)C23CC4CC(CC(C4)C2)C3)n1 | 11-beta-hydroxysteroid dehydrogenase 1 (HSD11B1, Homo sapiens, UniProt P28845) | enzyme activity in cells, inhibitor | – | – | 0.071 |
| Nc1ccc(-c2ccncc2)cc1NC(=O)N1CCCC1 | HDAC7 | enzyme activity, inhibitor | – | – | > 33.3 |
| Cn1nc(C(=O)NCc2ccc(C(=O)O)cc2)cc1-c1ccc2[nH]c(-c3cccnc3)cc2c1 | MMP2 | enzyme activity, inhibitor | – | – | > 20 |
| CCCC[C@H](NC(=O)[C@H](C)c1c(C)[nH]c2ccc(O)cc12)c1ncc(-c2cc3ccccc3nc2OC)[nH]1 | HDAC7 | enzyme activity, inhibitor | – | – | > 45 |
| Cc1c(C(=O)NN2CCCCC2)nc(-c2ccc(Cl)cc2Cl)n1-c1ccc(OS(=O)(=O)CCCC(F)(F)F)cc1 | CNR2 | GTPγS binding, antagonist | – | cell membranes | 0.32 |
| COc1cccc2sc(N(CCN(C)C)C(=O)c3ccc(Cl)s3)nc12 | Trpc6 | calcium signal, fluorescence | – | – | 139 |
| Cc1noc(-c2cc3cc(-c4nc(C(=O)NCc5ccc(=O)[nH]c5)[nH]c4C)ccc3[nH]2)n1 | MMP2 | enzyme activity, inhibitor | – | – | > 24 |
| COc1cc(N)c(Cl)cc1C(=O)CCC1CCN(CCNS(C)(=O)=O)CC1 | ADRB2 | ligand displacement, radioligand | – | cell membranes | 62.6 |
| Cn1c(=O)c([N+](=O)[O-])c(Cl)c2ccccc21 | Adenylate cyclase type 8 (Homo sapiens, UniProt P40145) | cAMP, inhibitor | – | – | 1.6 |
| Cn1nc(C(=O)NCc2ccc(C(=O)O)cc2)cc1-c1ccc2[nH]c(-c3ccncc3)cc2c1 | MMP2 | enzyme activity, inhibitor | – | – | > 22 |
| CC[Si](C#Cc1ccc2c(c1)C=C([N+](=O)[O-])C(C(F)(F)F)O2)(CC)CC (centres unmarked) | P2RY6 | calcium signal, antagonist | – | – | ~1 |
| CC(C)(C)n1nc(-c2cnc3cc(OC4CC4)ccc3c2)c(C(N)=O)c1N | CSNK1A1 | cell-free assay, inhibitor | – | – | 2.91 |
| Cc1c(C(=O)N[C@@H]2CCCC[C@@H]2O)nc(-c2ccc(Cl)cc2Cl)n1-c1ccc(OS(=O)(=O)CCC(F)(F)F)cc1 (single isomer, unassigned) | CNR2 | GTPγS binding, antagonist | – | cell membranes | 0.44 |
| COc1cc(O)c(CC=C(C)C)c2c1C(=O)CC(c1ccc(O)cc1)O2 (centres unmarked) | Cytochrome P450 1B1 (CYP1B1, Homo sapiens, UniProt Q16678) | enzyme activity, inhibitor, fluorescence | – | 15 min, pH 7.4 | 0.48 |
| COc1ccc2nc(/N=C3/NC(=O)C(=Cc4ccc(O)cc4)S3)sc2c1 | Akr1b1 | enzyme activity, inhibitor, absorbance | – | pH 6.2 | 1.3 |
| CCS(=O)(=O)N1CC(CC#N)(n2cc(-c3ncnc4[nH]ccc34)cn2)C1 | SLC22A2 | transporter uptake, inhibitor, radiometric | – | 2 min | 11.6 |
| COc1ccc2nc(/N=C3/NC(=O)C(=Cc4ccc(O)c(OC)c4)S3)sc2c1 | Akr1b1 | enzyme activity, inhibitor, absorbance | – | pH 6.2 | 0.83 |
| C=CC(C)(C)c1cc(/C=C/C(=O)c2ccc(O)cc2)c(OC)cc1O | SETD7 | enzyme activity, inhibitor | – | – | > 333 |
| O=C(Nc1ccc(Cl)cc1)Nc1cccc(-c2ccc[nH]2)c1 | CNR2 | calcium signal, antagonist | – | – | > 10 |
| CN/C(=N/CCSCc1nc[nH]c1C)NC#N | SLC22A2 | transporter uptake, inhibitor | MDCK-II | – | 17 |
| Cc1ccc(S(=O)(=O)N2C(=O)COC23C=CC(=O)C=C3)cc1 | MMP2 | enzyme activity, inhibitor, fluorescence | – | – | 6.8 |
| N=C(N)NCCCC(NC(=O)C(c1ccccc1)c1ccccc1)C(=O)NCc1ccc(O)cc1 (centres unmarked) | ADRB2 | ligand displacement, radioligand | – | cell membranes | 63.1 |
| O=S(=O)(Nc1ccc2cccc(O)c2n1)c1ccc(-c2ccccc2)cc1 | MMP2 | enzyme activity, inhibitor, fluorescence | – | – | 48 |
